In experiment [1] the test system is Vero. The experiment can be described thus: Compound was evaluated for antiviral activity against Herpes Simplex Virus (HSV-2 strain MS) in vero cells in exp. no. 3. The format is functional, Chlorocebus sabaeus. In a few lines:
(§1)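 Inhibition of virus-induced cytopathogenic effect was measured in Vero cells infected with TK⁺ HSV-1 strain 377 or TK⁺ HSV-2 strain MS, using a modified Ehrlich method. Activity is given as a virus rating, which weights both the degree of CPE inhibition and the cytotoxicity of the compound. Potency is given as the minimum inhibitory concentration (MIC₅₀).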

Experiment [2] deals with Vero. The experiment can be described thus: Compound was evaluated for antiviral activity against Herpes Simplex Virus (HSV-1 strain 377) in vero cells in exp. no. 3. The class given is functional, Chlorocebus sabaeus. In a few lines: as §1
The subject of experiment [3] is Vero. The experiment can be described thus: Compound was evaluated for antiviral activity against Herpes Simplex Virus (HSV-2 strain MS) in vero cells in exp. No. 1. The format is functional, Chlorocebus sabaeus. An outline of the steps: as §1
The subject of experiment [4] is Vero. The experiment can be described thus: Compound was evaluated for antiviral activity against Herpes Simplex Virus (HSV-2 strain MS) in vero cells in exp. No. 2. The class given is functional, Chlorocebus sabaeus. In a few lines:
as §1

Experiment [5] has as its system Vero. The experiment can be described thus: Compound was evaluated for antiviral activity against Herpes Simplex Virus (HSV-2 strain MS) in vero cells in exp. No. 3. The class given is functional, Chlorocebus sabaeus. In a few lines:
as §1

The subject of experiment [6] is Vero. The experiment can be described thus: Compound was tested for the inhibition of the replication of herpes simplex virus (HSV-I strain 377) in vero cells of in exp. No. 1. The class given is functional. The settings on record: Chlorocebus sabaeus. In a few lines:
as §1

In experiment [7] the test system is Vero. The experiment can be described thus: Compound was evaluated for antiviral activity against Herpes Simplex Virus (HSV-1 strain 377) in vero cells in exp. No. 1. The format is functional, Chlorocebus sabaeus. An outline of the steps:
as §1

Experiment [8] concerns Vero. The experiment can be described thus: Compound was evaluated for antiviral activity against Herpes Simplex Virus (HSV-1 strain 377) in vero cells in exp. No. 2. The class given is functional, Chlorocebus sabaeus. An outline of the steps:
as §1

Experiment [9] relates to Vero. The experiment can be described thus: Compound was tested for the inhibition of the replication of herpes simplex virus (HSV-2 strain MS) in vero cells in exp. No. 1. The class given is functional. The note with it: Chlorocebus sabaeus. In a few lines: as §1
In experiment [10] the test system is Vero. The experiment can be described thus: (§2) Compound was tested for the inhibition of the replication of herpes simplex virus (HSV-2 strain MS) in vero cells in exp. No. 2. The class given is functional. The note with it: Chlorocebus sabaeus. In a few lines:
as §1

The test system of experiment [11] is Vero. The experiment can be described thus: Compound was tested for the inhibition of the replication of herpes simplex virus (HSV-2 strain MS) in vero cells in exp. No. 3. The format is functional. The note with it: Chlorocebus sabaeus. An outline of the steps:
as §1

Experiment [12] deals with Vero. The experiment can be described thus: Compound was tested for the inhibition of the replication of herpes simplex virus (HSV-I strain 377) in vero cells in exp. No. 1. The class given is functional. The note with it: Chlorocebus sabaeus. In a few lines: as §1
The test system of experiment [13] is Vero. The experiment can be described thus: Compound was tested for the inhibition of the replication of herpes simplex virus (HSV-I strain 377) in vero cells in exp. No. 2. The format is functional. The settings on record: Chlorocebus sabaeus. An outline of the steps:
as §1

In experiment [14] the test system is Vero. The experiment can be described thus: Compound was tested for the inhibition of the replication of herpes simplex virus (HSV-I strain 377) in vero cells in exp. No. 3. The format is functional. The settings on record: Chlorocebus sabaeus. An outline of the steps:
as §1

In experiment [15] the test system is Vero. The experiment can be described thus: Compound was evaluated for antiviral activity against Herpes Simplex Virus (HSV-1 strain 377) in vero cells in exp. No. 3. The format is functional, Chlorocebus sabaeus. In a few lines:
as §1

Experiment [16] concerns Vero. The experiment can be described thus: Compound was evaluated for antiviral activity against Herpes Simplex virus (HSV-1 strain 377) in exp. no. 2. The class given is functional, Chlorocebus sabaeus.
Experiment [17] relates to Vero. The experiment can be described thus: Compound was evaluated for antiviral activity against Herpes Simplex virus (HSV-2 strain MS) in exp. no. 1. The format is functional, Chlorocebus sabaeus.
In experiment [18] the test system is Vero. The experiment can be described thus: Compound was evaluated for antiviral activity against Herpes Simplex virus (HSV-2 strain MS) in exp. no. 2. The class given is functional, Chlorocebus sabaeus.
The subject of experiment [19] is Vero. The experiment can be described thus: Compound was tested for the inhibition of the replication of herpes simplex virus (HSV-I strain 377) in vero cells of in exp. no. 1. The note with it: Chlorocebus sabaeus. The format is functional. In a few lines:
as §1

For experiment [20], the system named is Vero. The experiment can be described thus: Compound was tested for the inhibition of the replication of herpes simplex virus (HSV-I strain 377) in vero cells of in exp. no. 2. The class given is functional. The note with it: Chlorocebus sabaeus. In a few lines:
as §1

Experiment [21] has as its system Vero. The experiment can be described thus: Compound was evaluated for antiviral activity against Herpes Simplex Virus (HSV-1 strain 377) in vero cells in exp. no. 1. The class given is functional, Chlorocebus sabaeus. An outline of the steps: as §1
The subject of experiment [22] is Vero. The experiment can be described thus: Compound was tested for the inhibition of the replication of herpes simplex virus (HSV-2 strain MS) in vero cells in exp. no.1. The class given is functional. The settings on record: Chlorocebus sabaeus. An outline of the steps: as §1
In experiment [23] the test system is Vero. The experiment can be described thus: Compound was tested for the inhibition of the replication of herpes simplex virus (HSV-2 strain MS) in vero cells in exp. no.2. The note with it: Chlorocebus sabaeus. The class given is functional. In a few lines: as §1
Experiment [24] has as its system Vero. The experiment can be described thus: Compound was tested for the inhibition of the replication of herpes simplex virus (HSV-I strain 377) in vero cells in exp. no. 1. The format is functional. The settings on record: Chlorocebus sabaeus. An outline of the steps:
as §1

Experiment [25] concerns Vero. Described as §2. The class given is functional. The note with it: Chlorocebus sabaeus. In a few lines:
as §1
The source holds these as a separate data set.

For experiment [26], the system named is Vero. The experiment can be described thus: Compound was evaluated for antiviral activity against Herpes Simplex Virus (HSV-1 strain 377) in vero cells in exp. no.1. The format is functional, Chlorocebus sabaeus. An outline of the steps:
as §1

For experiment [27], the system named is Vero. The experiment can be described thus: Compound was evaluated for antiviral activity against Herpes Simplex Virus (HSV-2 strain MS) in vero cells in exp. no.2. The format is functional, Chlorocebus sabaeus. An outline of the steps:
as §1

Experiment [28] relates to Vero. The experiment can be described thus: Compound was tested for the inhibition of the replication of herpes simplex virus (HSV-I strain 377) in vero cells in exp. no.1. The format is functional. The note with it: Chlorocebus sabaeus. An outline of the steps: as §1
Experiment [29] is filed under the species Oryctolagus cuniculus. The experiment can be described thus: Compound was tested for the inhibition of the replication of herpes simplex virus in vero cells of HSV-2 strain MS in rabbit kidney cells. The class given is functional.
Experiment [30] is filed under the species Oryctolagus cuniculus. The experiment can be described thus: Compound was evaluated for antiviral activity against HSV-2 strain MS in rabbit kidney cells. The class given is functional.
Experiment [31] is filed under the species Oryctolagus cuniculus. The experiment can be described thus: Compound was evaluated for antiviral activity against Herpes Simplex Virus (HSV-1 strain 377) in rabbit kidney cells. The format is functional.
The species named for experiment [32] is Oryctolagus cuniculus. The experiment can be described thus: Compound was tested for the inhibition of the replication of herpes simplex virus (HSV-I strain 377) in rabbit kidney cells. The class given is functional.
Experiment [33] has as its system Vero. The experiment can be described thus: Compound was tested for the inhibition of the replication of herpes simplex virus (HSV-I strain 377) in vero cells in exp. no. 3. The class given is functional. The note with it: Chlorocebus sabaeus. An outline of the steps:
as §1

Converted amounts (≈) assume the structure as drawn. “And” between values parts separate entries of the source, which are not always exact repeats. Identical values can stand only once.

Take `CC(=O)OC[C@H]1O[C@@H](n2cc(C#C[Si](C)(C)C)c(=O)[nH]c2=O)C[C@@H]1OC(C)=O`: the VR in [1] and in [2] was 0 throughout.

Take `Nc1ncnc2c1ncn2[C@@H]1O[C@H](CO)[C@@H](O)[C@@H]1O` [VIDARABINE]: the VR in experiment [3] is given as 1.7; in experiment [4] it was 1.3; in experiment [5], 1.2; in experiment [7], 2.1; in [8] it was 2; in experiment [15], 2.4. Moreover, the MIC50 in experiment [6] was 18 µg/mL (≈ 67.4 µM); in experiment [9] it was 22 µg/mL and 80 µM; in [10], 45 µg/mL and 170 µM; in [11] it was 24 µg/mL and 90 µM; in [12], 70 µM (≈ 18.7 µg/mL); in [13], 15 µg/mL and 60 µM. The MIC50 in [14] was 5 µg/mL and 20 µM.

As for `CCc1cn(C2CC(O)C(CO)C2)c(=O)[nH]c1=O` (stereo not given), the VR in experiment [16] was 2.1; in experiment [17], 1.1; in [18], 1.1; in experiment [21], 2.4. Also, the MIC50 in [19] was 45 µg/mL (≈ 177 µM); in experiment [20] it was 70 µg/mL and 270 µM; in experiment [22], 230 µg/mL and 890 µM; in [23], 180 µg/mL and 700 µM; in [24], 170 µM (≈ 43.2 µg/mL).

For `CCc1cn([C@H]2C[C@H](O)[C@@H](CO)O2)c(=O)[nH]c1=O` [EDOXUDINE], the VR in experiment [4] amounted to 2.2; in experiment [8], 2.3. The MIC50 in experiment [10] is 37 µg/mL (≈ 144 µM); in [13], 20 µg/mL and 80 µM; in experiment [25], 140 µM (≈ 35.9 µg/mL).

In the case of `C#Cc1cn(C2CC(O)C(CO)C2)c(=O)[nH]c1=O` (stereo not given), the results for the VR in experiment [26] and in experiment [27] were 0.9 and 1.1, respectively. Further, the MIC50 was 210 µg/mL and 830 µM in experiment [23]; 250 µg/mL and 990 µM in experiment [28].

As to `Cc1cn([C@@H]2C[C@H](CO)[C@@H](O)C2)c(=O)[nH]c1=O`, the MIC50 in [29] is 7 µg/mL (≈ 29.1 µM); in [32] it was 0.8 µg/mL (≈ 3.33 µM). Also, the VR in [30] is listed as 3.2; in experiment [31] it was 5.4.

On to `C[Si](C)(C)CCc1cn([C@H]2C[C@H](O)[C@@H](CO)O2)c(=O)[nH]c1=O`, for which the VR stood at 0.1 in experiment [1] and 0.5 in experiment [2]. For the same compound, the MIC50 in [33] is 320 µg/mL and 980 µM.

The values are drawn from ChEMBL document CHEMBL1123493, “Synthesis and antiviral activity of the carbocyclic analogues of 5-ethyl-2'-deoxyuridine and of 5-ethynyl-2'-deoxyuridine” (1986).
